Measured values collected from several papers.
Target: Interferon-induced, double-stranded RNA-activated protein kinase (EIF2AK2, Homo sapiens, UniProt P19525)

Compound | effect on | technique | tested at | remaining binding [%]
Nc1ncc2c(n1)-c1c([nH]c3ccc(C#CC4CC4)cc13)CCCC2 | binding | competition with immobilised ligand | 1 µM | 100
CNC(=O)[C@@H]1CC[C@@H](n2c(-c3ccc4cnccc4c3)nc3ccc(C(=O)NCc4cccc(C(N)=O)c4)cc32)C1 | binding | competition with immobilised ligand | 1 µM | 94
CC(=O)N1CCC(c2ccc(C(=O)NC(=N)N)cc2C(F)(F)F)CC1 | cell-free assay | competition with immobilised ligand | 1 µM | 100
Cc1cnc(Nc2ccc(C(=O)N3CCC(N4CCCC4)CC3)cc2)nc1-c1cc2ccccc2s1 | binding | competition with immobilised ligand | 1 µM | 7
FC(F)(F)Oc1cccc(-c2cnc3ccc(-c4ccncc4)nn23)c1 | cell-free assay | competition with immobilised ligand | 5 µM | 65
O=C(c1ccc(Nc2ncc(Cl)c(-c3ccc(Cl)s3)n2)cc1)N1CCC(N2CCCC2)CC1 | binding | competition with immobilised ligand | 1 µM | 14
COc1ccnn2ncc(-c3ccnc(N(C)C)n3)c12 | binding | – | 1 µM | 100
O=c1nc(-c2ccccn2)sc2ccccc12 | binding | competition with immobilised ligand | 1 µM | 100
CN(CCCC(F)(F)F)c1nccc(-c2cnn3ncccc23)n1 | binding | – | 1 µM | 100
O=C(O)[C@H]1[C@H](Cn2nnc3ccccc3c2=O)CC[C@@H]1C(=O)c1ccc(OCCC2CCOCC2)cc1 | cell-free assay | competition with immobilised ligand | 1 µM | 91
O=C(Nc1c[nH]nc1C(=O)NC1CCNCC1)c1cc(F)cc(F)c1 | binding | competition with immobilised ligand | 1 µM | 100
c1cnn2ncc(-c3ccnc(N4CCC45COC5)n3)c2c1 | binding | – | 1 µM | 100
O=C(O)c1cc(-c2ccc(C3CCNCC3)cc2)c2ccc(-c3ccc(C(F)(F)F)cc3)cc2c1 | cell-free assay | competition with immobilised ligand | 1 µM | 100
O=C(c1ccc(Nc2ncc(Cl)c(-c3cc4ccccc4s3)n2)cc1)N1CCC(N2CCCC2)CC1 | binding | competition with immobilised ligand | 1 µM | 22
CN(C)c1nccc(-c2cnn3ncccc23)n1 | binding | – | 1 µM | 100
O=C(NCc1ncc(C(F)(F)F)cc1Cl)c1ccc2c(c1)C1(CCS(=O)(=O)CC1)[C@@H](C1CC1)N2S(=O)(=O)c1ccc(F)cc1 | cell-free assay | competition with immobilised ligand | 1 µM | 97
N[C@@H]1CCN(c2nccc(-c3cnn4ncccc34)n2)C1 | binding | – | 1 µM | 100
CN1CCN(c2cnc3c(C4CCN(C(=O)c5ccc(OC(F)(F)F)cc5N)CC4)ncnc3c2)CC1 | cell-free assay | competition with immobilised ligand | 1 µM | 85
F[C@@H]1CCN(c2nccc(-c3cnn4ncccc34)n2)C1 | binding | – | 1 µM | 100
c1cncc(-c2cccc(Nc3nccc(NC4CCCCC4)n3)c2)c1 | binding | competition with immobilised ligand | 10 µM | 100
